Measurements collected from several papers.
Compare with care: the assays were run in different laboratories.
RPS6KA3: Ribosomal protein S6 kinase alpha-3 (RPS6KA3, Homo sapiens, UniProt P51812)
RPS6KA3 C-terminal kinase domain: Ribosomal protein S6 kinase alpha-3, C-terminal kinase domain (RPS6KA3, Homo sapiens, UniProt P51812)
RPS6KA3 N-terminal kinase domain: Ribosomal protein S6 kinase alpha-3, N-terminal kinase domain (RPS6KA3, Homo sapiens, UniProt P51812)

Cc1ccc(C(=O)Nc2ccc(CN3CCN(C)CC3)c(C(F)(F)F)c2)cc1C#Cc1cnc2cccnn12 gave a remaining activity of 93% (RPS6KA3; enzyme activity, inhibitor; 23.5 nM).
For Cc1c(NC(=O)c2cc(C(N)=O)nc3cc(F)ccc23)c(C(F)(F)F)nn1Cc1ccc(C#N)cc1, the remaining binding was 87% (RPS6KA3 C-terminal kinase domain; cell-free assay, competition with immobilised ligand; 1 µM).
With O=C1Nc2ccc(Cl)cc2C1=Cc1cc(Cl)c(O)c(Cl)c1 the remaining signal was 96% (RPS6KA3; cell-free assay; 0.5 µM).
The inhibition of COc1cc2ncnc(Nc3ccc(Oc4ccccc4)c(C)c3C)c2cc1OC is reported as -1% (RPS6KA3; enzyme activity, inhibitor; 1 µM).
With FC(F)c1nc2ccccc2n1-c1nc(N2CCOCC2)nc(N2CCOCC2)n1 the remaining activity was 83% (RPS6KA3; enzyme activity, inhibitor; 10 µM).
COc1cc(Cl)c(C(=O)N[C@@H](CN[C@H]2CC[C@@H](N)CC2)Cc2ccc(C#N)cc2)cc1-c1ccc(CN[C@H](C)c2ccc(C)cc2)o1 has a remaining activity of 72% (RPS6KA3; enzyme activity, inhibitor; 1 µM).
The inhibition of c1ccc(CNc2nc(N3CCOc4ccccc43)nc3c2CCCC3)cc1 is reported as 3.3% (RPS6KA3 N-terminal kinase domain; target engagement in cells, inhibitor, chemoproteomics; 20 mM).
CCOc1cc(-c2nncn2C)ccc1Nc1ncc2cc(C)nc(NCC(C)(C)C)c2n1 gave an inhibition of 18% (RPS6KA3; enzyme activity, inhibitor, FRET; 1 µM).
With CC(C)(C)C(=O)c1sc(NC2CCCCC2)nc1N the remaining activity was 104% (RPS6KA3; enzyme activity, inhibitor; 10 µM).
With COc1cc(Nc2cnc(C#N)c(O[C@H](C)CN(C)C)n2)ncc1-c1cnn(C)c1 the remaining activity was 9% (RPS6KA3; enzyme activity, inhibitor, radiometric; 1 µM).
CC/C(=N\NC(=O)C(C)Nc1ccccc1)c1ccc(O)c(C)c1O (stereo not shown) gave an inhibition of 45.7% (RPS6KA3; enzyme activity, inhibitor; 0.1 µM).
With Cn1cncc1C1=CN(c2ncnc3[nH]cnc23)CCS1 the inhibition was 66% (RPS6KA3; enzyme activity, inhibitor, radiometric; 2 µM).
CCCOc1ccc([C@@H]2[C@@H](C(=O)O)[C@H](c3ccc4c(c3)OCO4)CN2CC(=O)Nc2c(CC)cccc2CC)cc1 gave a remaining binding of 76% (RPS6KA3 C-terminal kinase domain; cell-free assay, competition with immobilised ligand; 1 µM).
With N#CCCc1ccc2c(c1)-c1[nH]c3ccc([N+](=O)[O-])cc3c1CC(=O)N2 the remaining signal was 28.6% (RPS6KA3; cell-free assay; 0.5 µM).
The remaining binding of CN(C)CC#Cc1ccc(OCCCc2sc(N3CCc4cccc(C(=O)Nc5nc6ccccc6s5)c4C3)nc2C(=O)O)c(F)c1 is reported as 97% (RPS6KA3 N-terminal kinase domain; cell-free assay, competition with immobilised ligand; 1 µM).
CNC(=O)c1cc(Oc2ccc(NC(=O)Nc3ccc(Cl)c(C(F)(F)F)c3)cc2)ccn1 gave an inhibition of 22% (RPS6KA3; enzyme activity, inhibitor; 0.3 µM).
CCN(CC)CCNC(=O)c1c(C)[nH]c(/C=C2\C(=O)Nc3ccc(F)cc32)c1C gave a remaining signal of 35.5% (RPS6KA3; cell-free assay; 0.5 µM).
For CO[C@@H](C)c1c(Nc2ccc([C@H](N(C)C(=O)C3CCS(=O)(=O)CC3)C(F)(F)F)cc2)cnc2cc(Cl)nn12, the remaining binding was 87% (RPS6KA3 C-terminal kinase domain; cell-free assay, competition with immobilised ligand; 1 µM).
CC(C)(C)c1nc(-c2cccc(NS(=O)(=O)c3c(F)cccc3F)c2F)c(-c2ccnc(N)n2)s1 has a remaining activity of 77% (RPS6KA3; enzyme activity, inhibitor, radiometric; 1 µM).
For Nc1ncnc2occ(-c3ccc(NC(=O)Nc4cc(C(F)(F)F)ccc4F)cc3)c12, the remaining signal was 100% (RPS6KA3 C-terminal kinase domain; cell-free assay, inhibitor; 20 µM).
For CN(C)C1CCN(CC#Cc2nn(C3CCCC3)c3nc(NCc4ccccc4)ncc23)C1 (stereo not shown), the inhibition was 15% (RPS6KA3; enzyme activity, inhibitor, FRET; 10 µM).
For Nc1nc(NC2CCCCC2)sc1C(=O)c1ccccc1, the remaining activity was 85% (RPS6KA3; enzyme activity, inhibitor; 10 µM).
With COc1ccc2cc(OCC3(C(=O)O)CN(C(=O)c4ccc(F)cc4)C3)ccc2c1 the remaining binding was 100% (RPS6KA3 N-terminal kinase domain; cell-free assay, competition with immobilised ligand; 1 µM).
The remaining activity of Cc1sc(C(=O)NC2COC2)cc1-n1cc(NC(=O)Nc2c(F)cccc2Cl)cn1 is reported as 73% (RPS6KA3; enzyme activity, inhibitor; 10 µM).
C[C@@H]1CCN(C(=O)CC#N)C[C@@H]1N(C)c1ncnc2[nH]ccc12 has a remaining signal of 97% (RPS6KA3; cell-free assay, inhibitor; 0.5 µM).
With CNc1cccc2cc(C(=O)Nc3ccc(C(=O)O)cc3)c(=O)[nH]c12 the inhibition was 2.2% (RPS6KA3; enzyme activity, inhibitor; 10 µM).
The remaining binding of COc1ccc2c(c1)O[C@@H](c1ccc(OC)c(OC)c1)C[C@H]2NC(=O)C1(c2ccc3c(c2)OC(F)(F)O3)CC1 is reported as 100% (RPS6KA3 C-terminal kinase domain; cell-free assay, competition with immobilised ligand; 1 µM).
CCN(CC)c1ccc(C2=NNC(=O)CC2C)cc1[N+](=O)[O-] (stereo not shown) gave a remaining activity of 100% (RPS6KA3; enzyme activity, inhibitor; 10 µM).
CCCCN(CCCC)C(=O)CN1C[C@@H](c2cc(OC)c3c(c2)OCO3)[C@H](C(=O)O)[C@H]1CC(C)(C)CCC has a remaining binding of 99.2% (RPS6KA3 N-terminal kinase domain; cell-free assay, competition with immobilised ligand; 1 µM).
With Cc1ccc(Nc2nccc(N(C)c3ccc4c(C)n(C)nc4c3)n2)cc1S(N)(=O)=O the inhibition was 31% (RPS6KA3; enzyme activity, inhibitor; 0.3 µM).
The inhibition of CNc1cc(Oc2cc(C(=O)Nc3cc(N4CCN(C)CC4)cc(C(F)(F)F)c3)ccc2C)ncn1 is reported as -50.6% (RPS6KA3 C-terminal kinase domain; target engagement in cells, inhibitor, chemoproteomics; Huh-7; 1 µM).
The activity vs control of FC(F)(F)Oc1cccc(-c2cnc3ccc(-c4ccncc4)nn23)c1 is reported as 98% (RPS6KA3; enzyme activity, inhibitor, radiometric; 5 µM).
With Cc1ccc(NC(=O)c2ccc(C)c(C(F)(F)F)c2)cc1C#Cc1nn(C2CCC(O)CC2)c2ncnc(N)c12 (stereo not shown) the remaining signal was 44% (RPS6KA3; cell-free assay; 10 µM).
CCCS(=O)(=O)Nc1ccc(F)c(C(=O)c2c[nH]c3ncc(-c4ccc(Cl)cc4)cc23)c1F gave an inhibition of < 10% (RPS6KA3; enzyme activity, inhibitor; 1 µM).
